Measurements published in ChEMBL document CHEMBL1144360, “Phenazine 5,10-dioxide derivatives as hypoxic selective cytotoxins” (2005).
Values joined by “and” are separate entries in the source; they are usually repeats but may differ in a detail not shown here. Identical values can stand only once.

Tests used:
Type in all cases: functional, Cricetulus griseus
Cricetinae gen. sp. [1] = assay: In vitro survival fraction of V79 cells after 2 hours upon treatment with compound in air at 20 uM; design: unit: %
Outline: (§1)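 Clonogenic assay on V79 suspension cultures gassed with air (aerobic) or nitrogen (hypoxia), exposed to compound for 2 h. Colony survival expressed as survival fraction relative to untreated control under the same gas condition. Assays run in duplicate with at least three repetitions; reported value is the mean of two separate experiments.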

Cricetinae gen. sp. [2] = assay: In vitro survival fraction of V79 cells after 2 hours upon treatment with compound under hypoxia at 20 uM; design: unit: %; outline: as §1
Cricetinae gen. sp. [3] = assay: In vitro survival fraction of V79 cells after 2 hours upon treatment with compound under hypoxia at 10 uM; design: unit: %; outline: as §1
Cricetinae gen. sp. [4] = assay: In vitro survival fraction of V79 cells after 2 hours upon treatment with compound in air at 10 uM; design: unit: %; outline: as §1
Cricetinae gen. sp. [5] = assay: In vitro survival fraction of V79 cells after 2 hours upon treatment with compound under hypoxia at 5 uM; outline: as §1
Cricetinae gen. sp. [6] = assay: In vitro survival fraction of V79 cells after 2 hours upon treatment with compound in air at 5 uM; outline: as §1

Row | SMILES | SF (Cricetinae gen. sp. [1]) | SF (Cricetinae gen. sp. [2]) | SF (Cricetinae gen. sp. [3]) | SF (Cricetinae gen. sp. [4]) | SF (Cricetinae gen. sp. [5]) | SF (Cricetinae gen. sp. [6])
1 | O=Cc1ccc2nc3cc(O)ccc3nc2c1 | 98 | 100 | – | – | – | –
2 | [O-][n+]1c2ccccc2[n+]([O-])c2cc(O)ccc21 | 100 | 73 | – | – | – | –
3 | Cc1ccc2nc3cc(N)ccc3[n+]([O-])c2c1 | 100 and 98 | 100 | – | – | – | –
4 | Nc1ccc2nc3cc(C4OCCO4)ccc3nc2c1 | 100 | 100 | – | – | – | –
5 | Cc1ccc2c(c1)[n+]([O-])c1ccc(O)cc1[n+]2[O-] | 93 | 100 | – | – | – | –
6 | Nc1ccc2nc3cc(Cl)ccc3nc2c1 | 0 | 100 | – | – | – | –
7 | Nc1ccc2c(c1)[n+]([O-])c1ccccc1[n+]2[O-] | 2 | 0 | 19 | 64 | – | –
8 | [O-][n+]1c2ccc(Cl)cc2[n+]([O-])c2ccc(O)cc21 | 100 | 100 | – | – | – | –
9 | Nc1ccc2nc3cc(Br)ccc3nc2c1 | 0 | 0 | – | – | – | –
10 | COc1ccc2c(c1)[n+]([O-])c1ccc(N)cc1[n+]2[O-] | 87 | 23 | – | – | – | –
11 | Oc1ccc2nc3cc(Br)ccc3nc2c1 | 100 | 100 | – | – | – | –
12 | [O-][n+]1c2ccc(Br)cc2[n+]([O-])c2ccc(O)cc21 | 80 | 0 | – | – | – | –
13 | Oc1ccc2nc3cc(Cl)ccc3nc2c1 | 100 | 100 | – | – | – | –
14 | COc1ccc2c(c1)[n+]([O-])c1ccc(O)cc1[n+]2[O-] | 100 | 87 | – | – | – | –
15 | Cc1ccc2nc3cc(N)ccc3nc2c1 | 98 | 100 | – | – | – | –
16 | Nc1ccc2c(c1)[n+]([O-])c1ccc(C3OCCO3)cc1[n+]2[O-] | 14 | 0 | 1 | 86 | 36 | 100
17 | Nc1ccc2c(c1)[n+]([O-])c1ccc(Br)cc1[n+]2[O-] | 12 | 0 | 3 | 64 | – | –
18 | Cc1ccc2nc3cc(O)ccc3nc2c1 | 100 | 100 | – | – | – | –
19 | Cc1ccc2c(c1)[n+]([O-])c1ccc(N)cc1[n+]2[O-] | 61 | 11 | – | – | – | –
20 | [O-][n+]1c2ccc(C3OCCO3)cc2[n+]([O-])c2ccc(O)cc21 | 100 | 100 | – | – | 5 | 100
21 | Nc1ccc2c(c1)[n+]([O-])c1ccc([N+](=O)[O-])cc1[n+]2[O-] | 1 | 2 | 65 | 58 | – | –
22 | Nc1ccc2c(c1)[n+]([O-])c1ccc(Cl)cc1[n+]2[O-] | 0 | 0 | 3 | 26 | – | –
